According to PMC11329366 (Clinical and Translational Science, 2024):

Experiments:
plasma renin activity = test: Phase I pharmacodynamics: plasma renin activity; type: in vivo, human; settings: MAD 40 to 360 mg once daily
serum cortisol = test: Phase I pharmacodynamics: serum cortisol, incl. ACTH challenge; type: in vivo, human
In short: (§1)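 Plasma aldosterone and serum cortisol were followed after single fasted doses and after daily fed dosing. PAC AUC0–24 and cortisol AUC0–72 were derived non-compartmentally. Log AUC was modelled by dose group (pooled placebo), with Day ‑1 log AUC0–24 as covariate. Log change from time-matched Day ‑1 values over 0–24 h used a linear mixed model with unstructured covariance.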

[1] = Phase I first-in-human study: plasma and urine pharmacokinetics; type: in vivo
In short: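 Healthy participants received an oral capsule. SAD: 5–800 mg fasted. MAD: 40, 120 or 360 mg once daily Days 1–7, fed. Females, or males ≥65 y, got a single 100 mg fasted dose, referenced to part 1. Plasma (all parts) and urine (MAD) were analysed non-compartmentally, BLQ=0, linear trapezoidal AUC. Dose proportionality used a power model (slope 95% CI); sex/age used geometric mean ratios (90% CI); fed-vs-fasted was compared informally.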

serum 11-DOC = test: Phase I pharmacodynamics: serum 11-DOC; type: in vivo, human; settings: MAD 40 to 360 mg once daily
[2] = Phase I first-in-human study: safety and tolerability; type: in vivo
In short: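 Randomized, double-blind, placebo-controlled. SAD cohorts had 6 active/2 placebo, with two sentinels dosed ≥24 h before the rest. MAD cohorts had 9 active/3 placebo, dosed daily Days 1–7. Safety data were reviewed before each next cohort. Monitoring covered TEAEs, treatment-related TEAEs, vital signs, 12-lead ECGs, clinical laboratory tests and physical examinations.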

plasma 11-deoxycortisol = test: Phase I pharmacodynamics: plasma 11-deoxycortisol; type: in vivo, human; settings: MAD, non-ACTH challenge conditions
plasma aldosterone = test: Phase I pharmacodynamics: plasma aldosterone concentration; type: in vivo, human
In short: as §1

[3] = tested on: urinary log10 (10 × Na+/K+) ratio; test: Phase I pharmacodynamics: urine sodium and urinary log10; type: in vivo, human
In short: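 Urine was collected in intervals, and the amounts of sodium and potassium excreted per interval were measured. The urinary log10(10 × Na⁺/K⁺) ratio was calculated per interval after single doses and through 7 days of once-daily 40–360 mg dosing plus washout.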

serum potassium = test: Phase I: serum potassium; type: in vivo, human
In short: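 Serum potassium was tracked during 7 days of once-daily 40, 120 or 360 mg dosing (fed) and the following washout. The stopping criterion was 6.0 mmol/L potassium.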

human CYP11B2 (hCYP11B2) = biological target: T1, human CYP11B2 (hCYP11B2) (Homo sapiens, UniProt P19099); test: Assay of hCYP11B2 inhibition; type: biochemical; settings: from inhibition constants
T1 sequence (P19099 25-503): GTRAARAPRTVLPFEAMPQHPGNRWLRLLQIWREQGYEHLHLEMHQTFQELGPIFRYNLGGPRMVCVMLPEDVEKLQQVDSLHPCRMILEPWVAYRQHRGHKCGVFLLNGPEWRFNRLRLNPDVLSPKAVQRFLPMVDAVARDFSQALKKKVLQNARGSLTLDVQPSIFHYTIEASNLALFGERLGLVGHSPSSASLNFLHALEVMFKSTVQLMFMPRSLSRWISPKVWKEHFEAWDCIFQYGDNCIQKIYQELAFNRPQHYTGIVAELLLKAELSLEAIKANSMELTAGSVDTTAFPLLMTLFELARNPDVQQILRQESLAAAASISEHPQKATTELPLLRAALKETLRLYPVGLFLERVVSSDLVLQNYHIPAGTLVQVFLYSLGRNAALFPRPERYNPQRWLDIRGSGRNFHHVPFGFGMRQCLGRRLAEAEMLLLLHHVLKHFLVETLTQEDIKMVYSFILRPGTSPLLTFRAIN
In short: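 Enzyme source: mitochondrial fraction of V79 cells stably expressing human CYP11B2 or human CYP11B1. Substrates were 11-DOC (converted to aldosterone, CYP11B2) and 11-deoxycortisol (converted to cortisol, CYP11B1). Inhibition constants came from product-generation rates with the free base. A dual CYP11B1/CYP11B2 reference inhibitor served as positive control.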

[4] = MAD Day 6, all multiple-dose levels

## CC(=O)N[C@H]1CC[C@H](NC(=O)CN2CCN(c3nncc(-c4ccc(C)cc4)n3)CC2)CC1 [lorundrostat, Lorundrostat]
Plasma renin activity
  plasma renin activity compared with placebo: increased
Serum cortisol; [4]
  ACTH-stimulated cortisol response: no effect
Serum cortisol; MAD, non-ACTH challenge conditions
  change from baseline of serum cortisol concentrations: no relevant changes from baseline
Serum cortisol; single doses 10 to 800 mg
  effect on cortisol (AUC0–72): without effecting cortisol
[1]; MAD Day 7, 95% CI, 1.060–1.234
  estimate of the slope for AUC0–24 versus dose (power model): 1.147
[1]; MAD once-daily dosing
  steady state achieved by: ~5 days
[1]; SAD 5–800 mg
  estimate of the slope (95% CI) for C max versus dose (power model): 1.104 (1.043–1.164)
  interindividual variability of exposure parameters (C max and AUC0–∞): < 20%
[1]; first cohort of part 2 (fed) vs part 1 (fasted), exploratory
  effect of fed state on the PK profile: did not appear to be affected
[1]; human, plasma, oral, 5 mg, t 1/2, SAD 5 mg single dose, fasted, mean (SD)
  half-life: 8.3 h
[1]; human, plasma, oral, 10 mg, t 1/2, SAD 10 mg single dose, fasted, mean (SD)
  half-life: 7.9 h
[1]; human, plasma, oral, 40 mg, t 1/2, MAD 40 mg once daily, fed, Day 1, mean (SD)
  half-life: 5.3 h
[1]; human, plasma, oral, 50 mg, t 1/2, SAD 50 mg single dose, fasted, mean (SD)
  half-life: 9.1 h
[1]; human, plasma, oral, 120 mg, t 1/2, MAD 120 mg once daily, fed, Day 1, mean (SD)
  half-life: 4.4 h
[1]; human, plasma, oral, 200 mg, t 1/2, SAD 200 mg single dose, fasted, mean (SD)
  half-life: 9.9 h
[1]; human, plasma, oral, 360 mg, T max, MAD 360 mg once daily, fed, Day 1, median (minimum, maximum)
  Tmax: 3 h
[1]; human, plasma, oral, 360 mg, t 1/2, MAD 360 mg once daily, fed, Day 1, mean (SD)
  half-life: 4.4 h
[1]; human, plasma, oral, 360 mg, t 1/2, MAD 360 mg once daily, fed, Day 7, mean (SD)
  half-life: 9.2 h
[1]; human, plasma, oral, 400 mg, t 1/2, SAD 400 mg single dose, fasted, mean (SD)
  half-life: 9.7 h
[1]; human, plasma, oral, 800 mg, t 1/2, SAD 800 mg single dose, fasted, mean (SD)
  half-life: 10.5 h
[1]; human, plasma, oral, mean t 1/2, MAD Day 7, range over dose groups
  half-life: 9.1 to 11.9 h
[1]; human, plasma, oral, t 1/2, single- and multiple-dose administration
  half-life: 10 to 12 h
[1]; single 100 mg dose, part 3 vs part 1
  difference in exposure between females and males: no statistically significant difference
[1]; single 100 mg dose, part 4 vs part 1
  difference in exposure between older adult and younger adult participants: no statistically significant difference
Serum 11-DOC
  serum 11-DOC compared with placebo: increased
[2]; across all cohorts, nine lorundrostat-treated participants, placebo one (3.4%)
  incidence of dizziness (of mild intensity): 10.3%
[2]; all lorundrostat-treated participants (41/87), placebo 18/29 [62%]
  overall incidence of TEAEs: 47%
[2]; all parts
  findings in clinical laboratory, vital signs, ECGs, or physical examination: no clinically significant findings
  serious TEAEs: no serious TEAEs
[2]; all parts, single up to 800 mg, once daily up to 360 mg for 7 days
  tolerability: well tolerated
Plasma 11-deoxycortisol
  change from baseline of plasma 11-deoxycortisol concentrations: no relevant changes from baseline
Plasma aldosterone; [4]
  ACTH-stimulated aldosterone response compared with placebo: completely blunted
Plasma aldosterone; SAD, at 4 h and 8 h post-dose
  maximum decrease of PAC compared with placebo: ~ 80%
Plasma aldosterone; multiple once-daily 120-mg doses
  time for plasma aldosterone to return to baseline: ≤ 16 h
Plasma aldosterone; single 400- to 800-mg doses
  reduction of PAC (AUC0–24): up to 70%
Plasma aldosterone; single doses 5–50 mg, post-dose
  time for PAC to return to values near baseline: ≤ 24 h
Plasma aldosterone; single doses 100–800 mg
  duration of the reduction of PAC: sustained until 24 h post‐dose
[3]; MAD Day 1, all dose levels
  urine sodium and urinary log10 (10 × Na+/K+) ratio: initially increased
[3]; MAD Day 7, end of the dosing period
  urine sodium and urinary log10 (10 × Na+/K+) ratio: returned to baseline levels
[3]; MAD, Day 7 to Day 9 (after last dose)
  urinary log10 (10 × Na+/K+) ratio: clear reductions
[3]; SAD, all dose levels
  urine sodium and urinary log10 (10 × Na+/K+) ratio: increased
Serum potassium; MAD 40 mg, Day 8
  maximum mean increase of serum potassium: 0.44 mmol/L
Serum potassium; MAD 120 mg, Day 7
  maximum mean increase of serum potassium: 0.6 mmol/L
Serum potassium; MAD part 2
  subjects reaching the stopping criterion for potassium of 6.0 mmol/L: None
Human CYP11B2 (hCYP11B2)
  selectivity for CYP11B2 over CYP11B1: 374 fold
